Measurements as given in ChEMBL document CHEMBL1124185, “Studies on some derivatives of oxamniquine” (1988).

Columns and labels:
Assay type in all cases: functional
Schistosoma mansoni [1] = test: Percent [3H]uridine incorporation relative to control at 50 ug/mL against hycanthone-sensitive schistosomes (% worms surviving in culture)
Summary of the method: (§1)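 Hycanthone-sensitive Schistosoma mansoni worms exposed to compound in vitro. [3H]uridine incorporation into the worms was measured and expressed relative to untreated controls. Worm survival in culture was scored in parallel.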

Schistosoma mansoni [2] = test: Percent [3H]uridine incorporation relative to controls for a dose of 50 ug/mL against hycanthone-resistant schistosomes
Schistosoma mansoni [3] = test: Percent [3H]uridine incorporation relative to controls for a dose of 100 ug/mL against hycanthone-resistant schistosomes
Schistosoma mansoni [4] = test: Percent [3H]uridine incorporation relative to controls for a dose of 100 ug/mL against hycanthone-sensitive schistosomes.(% warms surviving in culture).; summary of the method: as §1
Schistosoma mansoni [5] = test: Percent [3H]uridine incorporation relative to controls for a dose of 75 ug/mL against hycanthone-resistant schistosomes
Schistosoma mansoni [6] = test: Percent [3H]-uridine incorporation relative to controls for a dose of 100 ug/mL against hycanthone-sensitive schistosomes (% warms surviving in culture).; summary of the method: as §1
[7] = in the assay text read “at 75 ug/mL” for “at 50 ug/mL”

SMILES | Incorporation (Schistosoma mansoni [1]) | Incorporation (Schistosoma mansoni [2]) | Incorporation (Schistosoma mansoni [3]) | Incorporation (Schistosoma mansoni [4]) | Incorporation (Schistosoma mansoni [5]) | Incorporation (Schistosoma mansoni [1]; [7]) | Incorporation (Schistosoma mansoni [6])
CC(C)NCC1CCc2cc(CO)c([N+](=O)[O-])cc2N1 (stereo not drawn) [OXAMNIQUINE] | 14% | 97% | – | – | – | – | –
Cc1cc(C)c(S(=O)(=O)N/N=C/c2cc3c(cc2[N+](=O)[O-])NC(CNC(C)C)CC3)c(C)c1 (stereo not drawn) | 24% | 100% | 100% | 20% | – | – | –
COc1ccc(S(=O)(=O)N/N=C/c2cc3c(cc2[N+](=O)[O-])NC(CNC(C)C)CC3)cc1 (stereo not drawn) | – | – | – | – | 106% | 53% | –
CNC(=O)OCc1cc2c(cc1[N+](=O)[O-])NC(CNC(C)C)CC2 (stereo not drawn) | 22% | 100% | 100% | – | – | – | 21%
CC(C)NCC1CCc2cc(/C=N/NS(=O)(=O)c3ccc([N+](=O)[O-])cc3)c([N+](=O)[O-])cc2N1 (stereo not drawn) | – | – | – | – | 96% | 49% | –
Cc1ccc(S(=O)(=O)N/N=C/c2cc3c(cc2[N+](=O)[O-])NC(CNC(C)C)CC3)cc1 (stereo not drawn) | 60% | 102% | 100% | 32% | – | – | –
